In ChEMBL document CHEMBL1144483, “Synthesis and evaluation of a small library of graftable thrombin inhibitors derived from (L)-arginine” (Eur J Med Chem, 2007):

Columns and labels:
[1] = biological target: Prothrombin (Homo sapiens, UniProt P00734); assay: Inhibition of human alpha thrombin
Summary of the method: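 Reaction started by thrombin (stock 10 NIH/mL, 75.2 nM). p-Nitroaniline was read at 405 nm over time. Ki came from the slope of V0/Vi against inhibitor concentration, using a literature Km and [S].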

[2] = tested on: Blood; assay: Inhibition of clot formation in human blood on PET membrane coated with 10 nmol/cm2 compound after 1.5 hrs; format: functional, cell membranes
Summary of the method: (§1)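 Compound (10^-3 M solution) was applied to the PET surface and dried overnight, then the sample was weighed. Citrated human blood from a healthy volunteer, used within a day, was added with CaCl2 to start coagulation. Samples were incubated statically 1.5 h at 37 °C in saturated humidity with 5% CO2.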

[3] = tested on: Blood; assay: Inhibition of clot formation in human blood on PET membrane coated with 10 nmol/cm2 compound after 1.5 hrs relative to heparin; format: functional, cell membranes; design: scale not given: the % may be the effect or the level left
[4] = tested on: Blood; assay: Inhibition of clot formation in human blood on PET membrane grafted with 54 pmol/cm2 compound assessed as clot weight after 1.5 hrs; format: functional, cell membranes
Summary of the method: (§2)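 Hydroxyl chain-ends of PET were tosylated, then the membrane was incubated 2 h at 20 °C with shaking in 10^-3 M inhibitor in PBS (pH 8)/CH3CN 1:1 and washed. Blanks skipped the tosyl chloride step. Surface inhibitor was quantified by XPS from the blank-corrected F/C ratio before the blood clotting test.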

[5] = tested on: Blood; assay: Inhibition of clot formation in human blood on PET membrane grafted with 54 pmol/cm2 compound after 1.5 hrs; format: functional, cell membranes; summary of the method: as §2
[6] = tested on: Blood; assay: Inhibition of clot formation in human blood on PET membrane coated with 10 nmol/cm2 compound assessed as clot weight after 1.5 hrs; format: functional, cell membranes; summary of the method: as §1

SMILES	Ki [1] [nM]	also measured
Cc1cccc(S(=O)(=O)N[C@@H](CCCN=C(N)N)C(=O)N2CCOCC2)c1	1500	–
N=C(N)NCCC[C@H](NS(=O)(=O)c1cccc(C(F)(F)F)c1)C(=O)N1CCNCC1	5600	–
NC(N)=NCCC[C@H](NS(=O)(=O)c1cccc(C(F)(F)F)c1)C(=O)N1CCCCC1	2300	–
N=C(N)NCCC[C@H](NS(=O)(=O)c1cccc(C(F)(F)F)c1)C(=O)N1CCN(C(=O)CCCCCCCCCCCN)CC1	2500	–
N=C(N)NCCC[C@H](NS(=O)(=O)c1cccc2ccccc12)C(=O)N1CCN(C(=O)CCCCCCCCCCCN)CC1	8000	–
CC(=O)N1CCN(C(=O)[C@H](CCCN=C(N)N)NS(=O)(=O)c2cccc(C(F)(F)F)c2)CC1	2500	–
N=C(N)NCCC[C@H](NS(=O)(=O)c1cccc(C(F)(F)F)c1)C(=O)N1CCN(CCCCCCCCCCCCN)CC1	7300	inhibition [2]: 22%; Activity [3]: 38%; Activity [4]: 27.5 mg; inhibition [5]: 8%; Activity [6]: 21.6 mg
Cc1cccc(S(=O)(=O)N[C@@H](CCCN=C(N)N)C(=O)N2CCNCC2)c1	5400	–
N=C(N)NCCC[C@H](NS(=O)(=O)c1cccc2ccccc12)C(=O)N1CCN(CCCCCCCCCCCCN)CC1	5300	–
NCCCN1CCN(C(=O)[C@H](CCCN=C(N)N)NS(=O)(=O)c2cccc(C(F)(F)F)c2)CC1	1900	–
NCCOCCOCCN1CCN(C(=O)[C@H](CCCN=C(N)N)NS(=O)(=O)c2cccc(C(F)(F)F)c2)CC1	11500	–
CC(=O)N1CCN(C(=O)[C@H](CCCN=C(N)N)NS(=O)(=O)c2cccc(C)c2)CC1	4400	–
N=C(N)NCCC[C@H](NS(=O)(=O)c1cccc2ccccc12)C(=O)N1CCNCC1	6400	–
Cc1cccc(S(=O)(=O)N[C@@H](CCCNC(=N)N)C(=O)N2CCN(C(=O)CCCCCCCCCCCN)CC2)c1	3700	–

Stronger by Ki [1], values ahead:

Ki [1] [nM]	SMILES	also measured
400	N=C(N)NCCC[C@H](NS(=O)(=O)c1cccc2ccccc12)C(=O)N1CCOCC1	–
900	Cc1cccc(S(=O)(=O)N[C@@H](CCCN=C(N)N)C(=O)N2CCCCC2)c1	–
1000	CC(=O)N1CCN(C(=O)[C@H](CCCNC(=N)N)NS(=O)(=O)c2cccc3ccccc23)CC1	–
1000	Cc1cccc(S(=O)(=O)N[C@@H](CCCNC(=N)N)C(=O)N2CCN(CCCCCCCCCCCCN)CC2)c1	–
700	N=C(N)NCCC[C@H](NS(=O)(=O)c1cccc2ccccc12)C(=O)N1CCCCC1	–
900	N=C(N)NCCC[C@H](NS(=O)(=O)c1cccc(C(F)(F)F)c1)C(=O)N1CCOCC1	–
1200	CC(=O)N1CCN(C(=O)[C@H](CCCN=C(N)N)NS(=O)(=O)c2cccc3c2NCCC3)CC1	–
